Here are results for 19 compounds from ChEMBL document CHEMBL2093137, “WHO-TDR NTD Screening”.

One data set relates to Leishmania infantum. Nature of the data set: WHO-TDR: Leishmaniasis. It counts as functional, organism-based, Mus musculus. As to conditions: Macrophage. In short, it runs like this:
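Whole-organism screen of a 10,000-compound diverse library from Life Chemicals, filtered for drug-likeness and reactive groups, against intracellular amastigotes of Leishmania infantum MHOM/MA(BE)/67 in murine peritoneal macrophage host cells. The assay followed previously published standard procedures, with a reference drug as positive control. Antiparasitic potency is reported as IC50.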

The test system of the next data set is Trypanosoma cruzi. Nature of the data set: WHO-TDR: Chagas disease. Type of data set: functional, organism-based, Homo sapiens. As to conditions: MRC5. The essentials:
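Intracellular amastigotes of the Trypanosoma cruzi Tulahuen CL2 beta-galactosidase strain, grown in MRC-5SV2 human lung fibroblast host cells, were tested in a whole-organism screen. The compounds came from a 10,000-member diverse Life Chemicals library that had been filtered for drug-likeness and reactive groups. Previously published standard procedures were followed, with a reference drug as positive control, and potency is reported as IC50.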

The nature of data set [1]: WHO-TDR: Cytotoxicity. The following applies: human, MRC5 cells. It counts as toxicity, cell-based.
For a further data set, the system named is Plasmodium falciparum K1. Nature of the data set: WHO-TDR: Malaria. It counts as functional, organism-based, Homo sapiens. As to conditions: Erythrocyte. The essentials:
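Whole-organism screen of a 10,000-compound diverse library from Life Chemicals, filtered for drug-likeness and reactive groups, against intra-erythrocytic Plasmodium falciparum K1 strain in human red blood cells. The assay followed previously published standard procedures, with a reference drug as positive control. Antiplasmodial potency is reported as IC50.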

For another data set, the system named is Brugia malayi. Nature of the data set: WHO-TDR: Lymphatic Filariasis. It counts as functional. Also on record: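 tested at 10 µM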. In short, it runs like this: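 In a whole-organism assay, Brugia malayi microfilariae were screened against a diverse Life Chemicals library that had been filtered for drug-likeness and reactive groups. That library comprised 10,000 compounds. Activity is expressed as percent inhibition and as IC50.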

Data set [2] deals with Trypanosoma brucei brucei. Nature of the data set: WHO-TDR: Human African Trypanosomiasis (HAT). Type of data set: functional, organism-based. As to conditions: Squib-427. In short, it runs like this:
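Whole-organism screen of a 10,000-compound diverse library from Life Chemicals, filtered for drug-likeness and reactive groups, against bloodstream forms of Trypanosoma brucei Squib 427 strain. The assay followed previously published standard procedures, with reference drugs as positive controls. Antiparasitic potency is reported as IC50.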

For the next data set, the system named is Onchocerca ochengi. Nature of the data set: WHO-TDR: Onchocerciasis. It counts as functional. Further details: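 at 12.5 µM on microfilariae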. The essentials:
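Microfilariae of Onchocerca ochengi or Onchocerca lienalis, animal pathogens standing in for the human parasite, were exposed to compounds in a whole-organism screen. The compounds came from a 10,000-compound diverse Life Chemicals library filtered for drug-likeness and reactive groups. Results are expressed as percent inhibition and IC50.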

For a further data set, the system named is Schistosoma mansoni. Nature of the data set: WHO-TDR: Schistosomiasis. Further details: concentration or dose not given beside the values. It counts as functional. In short, it runs like this:
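In this whole-organism assay, larval and/or adult worms of Schistosoma mansoni (Puerto Rican strain) were exposed to compounds from a diverse Life Chemicals library of 10,000 members. A reference drug served as positive control. Activity is stated as percent inhibition and IC50.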

≈ marks a conversion by molar mass, not a printed value.

As to `COc1ccc(S(=O)(=O)NCC(c2cccc3ccccc23)N(C)C)cc1C` (configuration not stated), the IC50 (as a rule, the point on the concentration scale where inhibition reaches its midpoint) with Leishmania infantum is more than 12 mg/L; in the data set on Trypanosoma cruzi, more than 12 mg/L; in data set [1] it was more than 12 mg/L; with Plasmodium falciparum K1, more than 12 mg/L; in data set [2], 4.02 mg/L (≈ 10.1 µM). For the same compound, the % Inhibition (usually the share of the control response that was lost under treatment) is on record as 0% with Brugia malayi, 100% in the data set on Onchocerca ochengi and 0% in the data set on Schistosoma mansoni.
Take `Cc1ccc(-c2nc(CSc3nc(O)cc(C(F)(F)F)n3)c(C)o2)cc1`: the IC50 was more than 11.4 mg/L in the data set on Leishmania infantum; more than 11.4 mg/L in the data set with Trypanosoma cruzi; more than 11.4 mg/L in data set [1]; 11.4 mg/L (≈ 30 µM) in the data set with Plasmodium falciparum K1; more than 11.4 mg/L in data set [2]. Besides, the “% Inhibition” value in the data set with Brugia malayi worked out at 20%; in the data set on Onchocerca ochengi, 100%; in the data set with Schistosoma mansoni it was 0%.
Regarding `Cc1ccc(NC(=O)N2CCN(c3ccc(Nc4cccnc4)nn3)CC2)cc1C`, the IC50 (with Leishmania infantum; with Trypanosoma cruzi; in data set [1]; with Plasmodium falciparum K1; in data set [2]) was more than 12.1 mg/L each time. Besides, the figures for the “% Inhibition” value with Brugia malayi, in the data set with Onchocerca ochengi and in the data set on Schistosoma mansoni were 0%, 100% and 0%, respectively.
For the compound `O=C(Nc1nc2c(s1)CCCC2)C1CCN(S(=O)(=O)c2ccc(F)cc2)CC1`, the IC50 was more than 12.7 mg/L with Leishmania infantum; 2.79 mg/L (≈ 6.58 µM) with Trypanosoma cruzi; more than 12.7 mg/L in data set [1]; more than 12.7 mg/L in the data set with Plasmodium falciparum K1; 4.07 mg/L (≈ 9.6 µM) in data set [2]. Also, the “% Inhibition” value came to 0% with Brugia malayi, 100% with Onchocerca ochengi and 0% in the data set with Schistosoma mansoni.
Take `CS(=O)(=O)N1CCCCC1C(=O)Nc1nc(-c2nc3ccccc3s2)cs1` (configuration not stated): the IC50 (in the data set with Leishmania infantum; in the data set on Trypanosoma cruzi; in data set [1]; with Plasmodium falciparum K1; in data set [2]) was more than 12.7 mg/L throughout. Besides, the “% Inhibition” value with Brugia malayi was 0%; in the data set with Onchocerca ochengi it was 100%; in the data set with Schistosoma mansoni, 0%.
As to `CSc1ccc2nc(N(Cc3cccnc3)C(=O)c3ccc(C(=O)c4ccccc4)cc3)sc2c1`, the IC50 with Leishmania infantum is more than 14.9 mg/L; in the data set with Trypanosoma cruzi, 0.874 mg/L (≈ 1.76 µM); in data set [1], more than 14.9 mg/L; in the data set with Plasmodium falciparum K1, more than 14.9 mg/L; in data set [2], more than 14.9 mg/L. For the same compound, the “% Inhibition” value in the data set with Brugia malayi, with Onchocerca ochengi and in the data set with Schistosoma mansoni was 0% in each case.
Regarding `CCOC(=O)c1sc(-c2ccccc2)cc1NC(=O)c1ccnn1C`, the IC50 was 0.345 mg/L (≈ 0.971 µM) in the data set on Leishmania infantum; more than 10.7 mg/L with Trypanosoma cruzi; more than 10.7 mg/L in data set [1]; more than 10.7 mg/L with Plasmodium falciparum K1; more than 10.7 mg/L in data set [2]. Also, the “% Inhibition” value with Brugia malayi, in the data set on Onchocerca ochengi and with Schistosoma mansoni was 0% each time.
Turning to `COc1ccc(OC)c2sc(N(CC3CCCO3)C(=O)c3ccn(C)n3)nc12` (configuration not stated), the IC50 is 0.391 mg/L (≈ 0.971 µM) in the data set with Leishmania infantum; more than 12.1 mg/L in the data set with Trypanosoma cruzi; more than 12.1 mg/L in data set [1]; more than 12.1 mg/L with Plasmodium falciparum K1; more than 12.1 mg/L in data set [2]. Further, the “% Inhibition” value in the data set with Brugia malayi was 0%; in the data set on Onchocerca ochengi it was 0%; with Schistosoma mansoni it was 16.7%.
`O=S(=O)(NCC(c1cccs1)N1CCOCC1)c1ccc(Cl)cc1` (configuration not stated): the IC50 (with Leishmania infantum; with Trypanosoma cruzi; in data set [1]; with Plasmodium falciparum K1; in data set [2]) was more than 11.6 mg/L throughout. Moreover, the “% Inhibition” value with Brugia malayi is given as 0%; in the data set on Onchocerca ochengi, 100%; in the data set with Schistosoma mansoni, 0%.
Take `CCn1ccc(C(=O)Nc2ccc(C)cc2C(=O)c2ccccc2)n1`: the IC50 (with Leishmania infantum; with Trypanosoma cruzi; in data set [1]; in the data set on Plasmodium falciparum K1; in data set [2]) was more than 10 mg/L throughout. The “% Inhibition” value in the data set with Brugia malayi is on record as 0%; in the data set with Onchocerca ochengi, 100%; with Schistosoma mansoni, 0%.
With `CCOc1ccccc1C(=O)Nc1sc(SCC(N)=O)nc1-c1ccccc1`, the IC50 was more than 12.4 mg/L in the data set with Leishmania infantum; 7.06 mg/L (≈ 17.1 µM) with Trypanosoma cruzi; more than 12.4 mg/L in data set [1]; more than 12.4 mg/L with Plasmodium falciparum K1; 3.97 mg/L (≈ 9.6 µM) in data set [2]. In addition, the “% Inhibition” value in the data set with Brugia malayi is 0%; with Onchocerca ochengi, 100%; in the data set on Schistosoma mansoni it was 0%.
With `CC(C)(C)C(=O)N1CCc2ccc(NC(=O)Cc3cccs3)cc21`, the IC50 was 0.333 mg/L (≈ 0.972 µM) in the data set on Leishmania infantum; 4.11 mg/L (≈ 12 µM) in the data set on Trypanosoma cruzi; more than 10.3 mg/L in data set [1]; more than 10.3 mg/L in the data set with Plasmodium falciparum K1; more than 10.3 mg/L in data set [2]. For the same compound, the “% Inhibition” value in the data set on Brugia malayi stood at 0%; with Onchocerca ochengi, 50%; in the data set on Schistosoma mansoni, 0%.
As to `CCC(C(=O)Nc1cc(-c2cn3nc(OC)ccc3n2)ccc1Cl)c1ccccc1` (configuration not stated), the IC50 in the data set with Leishmania infantum was more than 12.6 mg/L; in the data set on Trypanosoma cruzi, 8.38 mg/L (≈ 19.9 µM); in data set [1], more than 12.6 mg/L; with Plasmodium falciparum K1 it was more than 12.6 mg/L; in data set [2] it was more than 12.6 mg/L. Moreover, the figures for the “% Inhibition” value in the data set with Brugia malayi, in the data set with Onchocerca ochengi and with Schistosoma mansoni were 0%, 100% and 0%, respectively.
`COc1cccc(NC(=O)NCCNc2ccc(Nc3cc(C)ccn3)nn2)c1`: the IC50 with Leishmania infantum was more than 11.8 mg/L; with Trypanosoma cruzi it was more than 11.8 mg/L; in data set [1], more than 11.8 mg/L; with Plasmodium falciparum K1, 9.93 mg/L (≈ 25.2 µM); in data set [2] it was 3.82 mg/L (≈ 9.71 µM). Further, the “% Inhibition” value in the data set on Brugia malayi was 25%; with Onchocerca ochengi, 100%; with Schistosoma mansoni, 0%.
As to `CN(C)C(CNS(=O)(=O)c1ccc(Cl)s1)c1ccc(F)cc1` (configuration not stated), the IC50 in the data set with Leishmania infantum was more than 10.9 mg/L; with Trypanosoma cruzi, more than 10.9 mg/L; in data set [1], more than 10.9 mg/L; in the data set with Plasmodium falciparum K1 it was more than 10.9 mg/L; in data set [2] it was 3.44 mg/L (≈ 9.49 µM). The figures for the “% Inhibition” value with Brugia malayi, in the data set on Onchocerca ochengi and with Schistosoma mansoni were 0%, 100% and 0%, respectively.
In the case of `COc1cccc(-c2cc(CC(=O)Nc3nc(C)cs3)no2)c1`, the IC50 in the data set on Leishmania infantum is more than 9.88 mg/L; in the data set with Trypanosoma cruzi, more than 9.88 mg/L; in data set [1] it was more than 9.88 mg/L; with Plasmodium falciparum K1, 4.59 mg/L (≈ 13.9 µM); in data set [2] it was more than 9.88 mg/L. Besides, the “% Inhibition” value in the data set on Brugia malayi came to 0%; in the data set on Onchocerca ochengi, 100%; in the data set on Schistosoma mansoni, 0%.
With `COc1ccc(OC)c(Nc2c(C#N)cnc3ccc(Cl)cc23)c1`, the IC50 in the data set on Leishmania infantum is 0.365 mg/L (≈ 1.07 µM); with Trypanosoma cruzi, 3.08 mg/L (≈ 9.07 µM); in data set [1], 1.08 mg/L (≈ 3.18 µM); in the data set with Plasmodium falciparum K1, more than 11.3 mg/L; in data set [2], more than 11.3 mg/L. Further, the “% Inhibition” value in the data set on Brugia malayi came out at 20%; in the data set on Onchocerca ochengi, 0%; with Schistosoma mansoni, 0%.
As for `CCOc1ncccc1C(=O)N1CCN(c2ccc(-c3ccc(Cl)cc3)nn2)CC1`, the IC50 in the data set on Leishmania infantum was more than 12.7 mg/L; in the data set with Trypanosoma cruzi, 8.92 mg/L (≈ 21 µM); in data set [1], more than 12.7 mg/L; in the data set with Plasmodium falciparum K1 it was more than 12.7 mg/L; in data set [2], more than 12.7 mg/L. Further, the “% Inhibition” value in the data set with Brugia malayi was found to be 0%; in the data set on Onchocerca ochengi it was 0%; in the data set on Schistosoma mansoni, 100%.
`CCn1ccnc1N1CCN(CC(=O)NCc2ccc(C)cc2)CC1`: the IC50 in the data set on Leishmania infantum was 0.402 mg/L (≈ 1.18 µM); in the data set on Trypanosoma cruzi, more than 12.4 mg/L; in data set [1] it was more than 12.4 mg/L; in the data set on Plasmodium falciparum K1, more than 12.4 mg/L; in data set [2], more than 12.4 mg/L. The “% Inhibition” value in the data set on Brugia malayi, with Onchocerca ochengi and in the data set on Schistosoma mansoni was 0% in each case.
